HSV replic up: HSV replication enhancement | actives 0.005% (n = 220,000) | maximum fold increase | HSV replication augmentation in cells, fold increase | AID 1956; in the data active means maximum fold increase above about 1.5; tested in PC3 cells
STAT1 act: STAT1 signaling activation | NIH 3T3 STAT1-luciferase reporter, IFN-gamma, luminescence; 100% = IFN-gamma alone, no compound | activation (% of control), % at 5.5 µM | actives 2.6% (n = 200,000) | AID 932;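 active means activation above the screen-wide mean activation plus 3 SD, cut at about 130% in these data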;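 further: raw ratio to IFN-gamma control signal so 100% means no change and 0% no light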
STAT1 inh: reduces IFN-gamma driven STAT1 reporter signal; inhibition, % at 5.5 µM; NIH 3T3 STAT1-luciferase reporter, luminescence; actives 0.35% (n = 200,000);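 active means inhibition above a set limit, the mean inhibition across all tested compounds plus 3 SD, cut at about 34% in these data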;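 further: 0% = IFN-gamma with DMSO and 100% = IFN-gamma with 300 µM nifuroxazide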
STAT3 activator: STAT3 signaling activation. U3A cells, IL-6 STAT3-luciferase reporter, luminescence; 100% = signal with IL-6 EC80 alone. activation (% of control), % at 5.6 µM. actives 0.91% (n = 190,000). AID 871;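 active means activation above the screen-wide mean of compound activation plus 3 SD, cut at about 130% in these data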;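 further: 0% = background luminescence of wells with medium and substrate only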
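Material: STAT1-lacking human U3A cells, STAT3 luciferase reporter | Benchmarks: IL-6-only wells as 100% reference | Probe or stimulus: IL-6 (33 ng/mL) | Timing: Compound 1 h, then IL-6 6 h at 37 °C | Detection: Luminescence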
Cl transport mod: modulates chloride dependent transport by human KCC2. actives 2.2% (n = 190,000). KCC2 cells, thallium flux FluoZin-2 fluorescence. B-score of Tl+ flux slope (higher = more flux/activation; lower = inhibition) at 10 µM;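 active means thallium flux slope and its plate-corrected score both differing from the plate sample mean at a set confidence after two filtering rounds, in either direction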;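 further: slope of fluorescence scaled to starting intensity during 10 to 20 s after thallium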
STAT3 inh-1: reduces IL-6 driven STAT3 reporter signal; U3A cells, IL-6 STAT3-luciferase reporter, luminescence; host cell line lacks STAT1; inhibition, % at 5.5 µM; actives 0.89% (n = 190,000);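 active means inhibition above the mean inhibition across all screened compounds plus 3 SD, cut at about 44% in these data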;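 further: 0% = DMSO only wells and 100% = 100 µM nifuroxazide control wells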
STAT3 inh-2: confirmation of STAT3 signaling inhibitors | shares compounds with STAT3 inh-1 | inhibition, % at 5.7 µM | U3A cells, IL-6 STAT3 luciferase reporter, luminescence; cell line lacks STAT1 | actives 45% (n = 1,200) | AID 1265;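 active means inhibition above the hit cutoff computed for the primary STAT3 screen, cut at about 44% in these data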;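 further: 0% = IL-6 plus DMSO and 100% = IL-6 plus nifuroxazide control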
NFkB inh 2: inhibits NF-kappaB, counter-screen to STAT3 inhibitors. shares compounds with STAT3 inh-1. actives 36% (n = 1,200). inhibition, % at 5.7 µM. HEK293T NF-kB luciferase reporter, TNF-alpha induced;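 active means inhibition above the mean of solvent-only control wells plus 3 SD, cutoff set per campaign, cut at about 13% in these data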;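 further: 0% = TNF-alpha with DMSO and 100% = TNF-alpha with MG high control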
STAT1 inh 2: counter-screen for STAT3 inhibitors: STAT1 inhibition | shares compounds with STAT3 inh-1 | NIH 3T3 STAT1-luciferase reporter, IFN-gamma induced, luminescence | inhibition, % at 5.7 µM | actives 27% (n = 1,200);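 active means inhibition above the mean plus 3 SD of solvent-only control wells, limit set per screening run, cut at about 16% in these data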;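 further: 0% = DMSO with IFN-gamma and 100% = nifuroxazide control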
* hit, by the source's call; i = inactive; . = no result shown. In the library only some 5.5% were active in any assay of this set; here they are far more common.

SMILES	HSV replic up	STAT1 act	STAT1 inh	STAT3 activator	Cl transport mod	STAT3 inh-1	STAT3 inh-2	NFkB inh 2	STAT1 inh 2
COc1ccc(/C(N)=N/OC(=O)Cc2cccs2)cc1OC	i	110.9	-12.2	97.6	-1.31	5.5	.	.	.
C[n+]1c2n(c3ccccc31)N=C(c1ccc(-c3ccccc3)cc1)CS2	i	71.7	29.2	45.9	-0.699	66.0*	32.6	3.2	29.0*
CCN(CC)C(=O)C1CCN(S(=O)(=O)c2ccc3oc4ccccc4c3c2)CC1	i	88.2	12.9	68.4	-1.13	44.7*	33.0	5.0	10.7
Cc1cc(/C=C2\SC(=Nc3ccccc3)NC2=O)c(C)n1-c1ccc(S(N)(=O)=O)cc1	i	100.6	-0.1	105.7	.	3.3	.	.	.
CC(=O)c1sc(NC(=O)C2COc3ccccc3O2)nc1C (stereo unspecified)	i	82.5	19.6	42.6	-0.192	73.8*	33.6	-1.9	-43.0
Cc1ccoc1C(=O)Nc1ccc(CC(=O)O)cc1	i	75.2	27.1	51.8	.	57.4*	50.9*	27.1*	13.7
CC(=O)Nc1ccc(C(=O)NCCc2ccccc2)cc1	i	111.2	-9.3	107.8	0.996	-12.4	.	.	.
CC1(C)Oc2ccc(NC(=O)C3COc4ccccc4O3)cc2O1 (stereo unspecified)	i	119.6	-21.6	46.3	.	63.8*	25.7	-15.0	-85.3
Cc1ccc2nc(-c3ccc(NC(=O)C4CCCO4)cc3)[nH]c2c1 (stereo unspecified)	i	94.6	5.9	41.4	0.0557	72.5*	31.5	-3.8	-104.5
C/C(=N\NC(=O)Cc1ccc(F)cc1)c1ccc(O)cc1	.	91.0	9.8	96.1	0.662	12.6	.	.	.
Oc1ccccc1Nc1nc(NCC2CCCO2)c2ccccc2n1 (stereo unspecified)	.	96.4	4.0	63.7	-0.445	50.1*	33.3	-7.4	0.5
O=C(COc1ccc2ccccc2c1)Nc1ccncc1	i	95.3	3.2	63.0	-2.79	45.4*	43.9*	-7.9	-2.6
COC(=O)CSc1nnc(SCc2ccc(Cl)cc2)s1	i	100.0	0.0	98.8	-1.23	5.9	.	.	.
Cc1ccc(-n2nnnc2SCn2nnc3ccccc3c2=O)c(C)c1	i	80.8	20.9	58.3	0.248	52.9*	52.6*	4.8	15.1
CC(SCc1ccccc1)C(=O)Nc1ccc(F)cc1 (stereo unspecified)	i	83.8	16.4	100.8	-0.379	3.7	.	.	.
COc1ccccc1-c1nc(=S)c(C(C)=O)c(C)[nH]1	i	.	.	.	1.24	.	.	.	.
Cc1ccc(CN=C2Nc3ccccc3CS2)cc1	i	102.1	-2.4	57.4	-1.54	58.9*	-3.5	-27.3	-99.8
CCN(CC)c1ccc(/C=C(/C#N)c2nc3ccccc3[nH]2)c(OC(C)C)c1	.	120.1	-21.9	97.2	i	7.7	.	.	.
CC(C)C(=O)Nc1ccc(NC(=O)c2ccccn2)cn1	i	92.0	8.8	60.5	.	53.2*	15.9	-21.5	-42.3
CC(=O)N1CCc2cc(S(=O)(=O)NC3CCCc4ccccc43)ccc21 (stereo unspecified)	i	82.7	19.0	62.1	-0.761	47.6*	46.0*	0.8	8.9
O=S(=O)(c1ccc2oc3ccccc3c2c1)N1CCCC1	i	97.9	2.2	100.4	0.462	0.6	.	.	.
COc1ccccc1NC(=O)c1cc2ccccc2o/c1=N\O	i	.	.	.	.	.	.	.	.
O=C(NNC1CC(=O)N(c2ccc(Cl)cc2)C1=O)c1ccco1 (stereo unspecified)	i	108.9	-9.4	104.2	-1.1	-5.5	.	.	.
Cc1nc(NCCc2ccc(S(N)(=O)=O)cc2)c2c(C)c(C)sc2n1	i	80.7	21.0	56.8	20.9*	54.5*	47.9*	12.4	30.0*
CC1C/C(=C/c2ccncc2)C(=O)/C(=C/c2ccncc2)C1 (stereo unspecified)	i	75.4	26.0	57.5	-1.21	53.3*	43.7*	-20.4	19.1*
SMILES	HSV replic up	STAT1 act	STAT1 inh	STAT3 activator	Cl transport mod	STAT3 inh-1	STAT3 inh-2	NFkB inh 2	STAT1 inh 2
Cc1cc(/C=C2/SC(=O)N(CC(=O)N3CCOCC3)C2=O)c(C)n1-c1ccccc1F	i	126.5	-29.4	97.6	-0.365	5.7	.	.	.
CCCCC(=O)Nc1nc2ccc(C(=O)OC)cc2s1	i	129.0*	-30.9	96.5	0.139	8.7	.	.	.
Cc1ccc(N2C(=O)c3ccccc3C2O)nc1 (stereo unspecified)	.	99.3	1.6	40.0	0.376	73.6*	43.8*	8.1	-20.8
COc1ccc(CCN2C(=O)C3C4C=CC(C3C2=O)C2C(=O)N(CCc3ccc(OC)c(OC)c3)C(=O)C42)cc1OC (stereo unspecified)	i	89.3	13.7	44.0	.	67.6*	65.7*	29.1*	12.5
NNC(=O)c1cccc(COc2ccccc2Br)c1	.	80.2	21.6	38.7	-0.466	71.4*	60.6*	-9.6	10.0
Cc1ccc(-c2csc(NC(=O)CSc3nnc4c(n3)[nH]c3ccccc34)n2)cc1	i	94.3	8.3	91.3	0.602	8.5	.	.	.
Oc1ccc(Cl)cc1-c1cc(-c2cccc(Br)c2)n[nH]1	i	100.0	0.0	96.8	0.478	11.0	.	.	.
COc1cccc(CC(=O)n2nc(N)c3cc4ccc(OC)cc4nc32)c1	.	98.8	1.4	67.7	-0.461	45.8*	36.5	-14.3	8.1
CCc1ccccc1NC(=S)NN	i	102.6	-4.8	96.3	-0.391	6.6	.	.	.
C=CCNC(=S)NNC(=O)c1ccc(C)c(Cl)c1	i	100.8	-3.5	82.1	-0.446	24.5	.	.	.
O=C(Nc1cc(Cl)cc(Cl)c1)c1cnn2cccnc12	i	101.0	-1.1	94.0	.	12.6	.	.	.
CCC(C)NC(=S)Nc1ccccc1 (stereo unspecified)	i	.	.	.	-0.0618	.	.	.	.
Cc1ccc(S(=O)(=O)c2c(C)cc(C)nc2N2CCCCC2)cc1	i	93.8	4.7	105.6	-0.806	0.1	.	.	.
c1ccc(-c2ncc(CN3CCN(c4ccccn4)CC3)[nH]2)cc1	i	.	.	.	0.602	.	.	.	.
CCn1c(SCc2c(F)cccc2Cl)nnc1-c1ccco1	i	108.8	-9.6	103.2	-1.4	-1.2	.	.	.
CC(C)CC1NC(=S)N(Cc2ccccc2)C1=O (stereo unspecified)	i	105.5	-6.2	97.3	0.897	1.0	.	.	.
COC(=O)NNC(=O)COc1ccccc1C	i	100.8	-0.9	93.0	-0.0373	6.1	.	.	.

High-throughput results as filed in PubChem BioAssay.
